Experimental data from ChEMBL document CHEMBL1641579, “Synthesis and biological evaluation of 7-substituted-1-(3-bromophenylamino)isoquinoline-4-carbonitriles as inhibitors of myosin light chain kinase and epidermal growth factor receptor” (Bioorg Med Chem, 2011).

How the values were obtained:
[1] = molecular target: Serine/threonine-protein kinase PAK 4 (Homo sapiens) (UniProt O96013); assay: Inhibition of PAK4 assessed as residual activity at 10 uM
Summary of the method: (§1)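 Panel screen by radioactive kinase assay at a single inhibitor concentration. Score is the percent activity remaining relative to DMSO controls (100%).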

[2] = molecular target: Receptor tyrosine-protein kinase erbB-4 (Homo sapiens) (UniProt Q15303); assay: Inhibition of HER4 assessed as residual activity at 10 uM
Summary of the method: (§2)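 Kinase panel screen run as a radioactive activity assay at single compound concentration. Score reported as percent activity remaining relative to DMSO controls (100%).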

[3] = Inhibition of PKA assessed as residual activity at 10 uM; summary of the method: as §1
[4] = molecular target: Rho-associated protein kinase 2 (Homo sapiens) (UniProt O75116); assay: Inhibition of ROCK2 assessed as residual activity at 10 uM; summary of the method: as §1
[5] = molecular target: RAC-alpha serine/threonine-protein kinase (Homo sapiens) (UniProt P31749); assay: Inhibition of PKBalpha assessed as residual activity at 10 uM; summary of the method: as §1
[6] = molecular target: Aurora kinase B (Homo sapiens) (UniProt Q96GD4); assay: Inhibition of aurora B assessed as residual activity at 10 uM; summary of the method: as §1
[7] = molecular target: Misshapen-like kinase 1 (Homo sapiens) (UniProt Q8N4C8); assay: Inhibition of MINK1 assessed as residual activity at 10 uM; summary of the method: as §2
[8] = molecular target: Dual specificity mitogen-activated protein kinase kinase 1 (Homo sapiens) (UniProt Q02750); assay: Inhibition of MKK1 assessed as residual activity at 10 uM; summary of the method: as §2
[9] = molecular target: Mitogen-activated protein kinase 1 (Homo sapiens) (UniProt P28482); assay: Inhibition of ERK2 assessed as residual activity at 10 uM; summary of the method: as §2
[10] = molecular target: Tyrosine-protein kinase Lck (Homo sapiens) (UniProt P06239); assay: Inhibition of Lck assessed as residual activity at 10 uM; summary of the method: as §2
[11] = molecular target: Cyclin-dependent kinase 2/cyclin A (Homo sapiens) (UniProt P24941+P20248+P78396); assay: Inhibition of CDK2/CyclinA assessed as residual activity at 10 uM; format: protein-complex assay; summary of the method: as §2
[12] = molecular target: Homeodomain-interacting protein kinase 2 (Homo sapiens) (UniProt Q9H2X6); assay: Inhibition of HIPK2 assessed as residual activity at 10 uM; summary of the method: as §2
[13] = molecular target: MAP kinase-activated protein kinase 2 (Homo sapiens) (UniProt P49137); assay: Inhibition of MAPKAPK2 assessed as residual activity at 10 uM; summary of the method: as §2
[14] = molecular target: T1, Mitogen-activated protein kinase 12 (Homo sapiens) (UniProt P53778); assay: Inhibition of p38-gamma assessed as residual activity at 10 uM; summary of the method: as §1
T1 sequence (whole entry): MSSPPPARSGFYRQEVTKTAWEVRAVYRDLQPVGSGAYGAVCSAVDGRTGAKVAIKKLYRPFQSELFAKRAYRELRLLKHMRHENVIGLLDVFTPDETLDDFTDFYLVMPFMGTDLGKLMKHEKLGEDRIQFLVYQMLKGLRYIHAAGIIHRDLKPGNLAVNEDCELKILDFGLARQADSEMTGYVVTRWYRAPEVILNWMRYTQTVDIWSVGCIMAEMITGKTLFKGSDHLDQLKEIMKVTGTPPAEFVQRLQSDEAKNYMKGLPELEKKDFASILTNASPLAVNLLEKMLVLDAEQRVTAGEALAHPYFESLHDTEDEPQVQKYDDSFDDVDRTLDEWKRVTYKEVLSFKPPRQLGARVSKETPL

[15] = molecular target: RAC-beta serine/threonine-protein kinase (Homo sapiens) (UniProt P31751); assay: Inhibition of PKBbeta assessed as residual activity at 10 uM; summary of the method: as §1
[16] = molecular target: T2, Dual specificity protein kinase TTK (Homo sapiens) (UniProt P33981); assay: Inhibition of TTK assessed as residual activity at 10 uM; summary of the method: as §1
T2 sequence (whole entry): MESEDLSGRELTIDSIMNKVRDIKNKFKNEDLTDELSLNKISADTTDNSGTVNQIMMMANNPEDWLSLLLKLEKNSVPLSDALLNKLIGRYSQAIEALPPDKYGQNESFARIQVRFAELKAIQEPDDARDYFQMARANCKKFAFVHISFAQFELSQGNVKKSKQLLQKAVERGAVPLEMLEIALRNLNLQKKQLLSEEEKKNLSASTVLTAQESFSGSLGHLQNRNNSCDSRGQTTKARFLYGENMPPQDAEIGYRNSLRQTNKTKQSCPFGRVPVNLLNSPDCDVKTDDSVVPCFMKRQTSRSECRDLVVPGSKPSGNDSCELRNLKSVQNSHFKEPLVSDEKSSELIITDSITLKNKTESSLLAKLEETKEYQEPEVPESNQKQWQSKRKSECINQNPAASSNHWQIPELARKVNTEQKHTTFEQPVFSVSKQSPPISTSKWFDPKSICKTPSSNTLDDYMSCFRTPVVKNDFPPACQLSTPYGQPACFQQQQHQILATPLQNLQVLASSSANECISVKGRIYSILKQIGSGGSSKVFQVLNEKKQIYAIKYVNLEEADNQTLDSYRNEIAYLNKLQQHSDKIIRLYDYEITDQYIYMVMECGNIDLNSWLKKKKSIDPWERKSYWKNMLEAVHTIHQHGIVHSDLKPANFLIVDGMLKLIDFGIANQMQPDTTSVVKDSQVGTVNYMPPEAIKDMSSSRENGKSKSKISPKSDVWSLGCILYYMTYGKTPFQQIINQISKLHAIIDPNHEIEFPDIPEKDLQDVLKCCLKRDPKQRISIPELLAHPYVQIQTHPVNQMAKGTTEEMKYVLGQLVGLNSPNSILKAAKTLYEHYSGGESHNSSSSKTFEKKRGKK

[17] = molecular target: Ribosomal protein S6 kinase beta-1 (Homo sapiens) (UniProt P23443); assay: Inhibition of S6K1 assessed as residual activity at 10 uM; summary of the method: as §1

Sequence of Receptor tyrosine-protein kinase erbB-4 (Homo sapiens) (Q15303 whole entry): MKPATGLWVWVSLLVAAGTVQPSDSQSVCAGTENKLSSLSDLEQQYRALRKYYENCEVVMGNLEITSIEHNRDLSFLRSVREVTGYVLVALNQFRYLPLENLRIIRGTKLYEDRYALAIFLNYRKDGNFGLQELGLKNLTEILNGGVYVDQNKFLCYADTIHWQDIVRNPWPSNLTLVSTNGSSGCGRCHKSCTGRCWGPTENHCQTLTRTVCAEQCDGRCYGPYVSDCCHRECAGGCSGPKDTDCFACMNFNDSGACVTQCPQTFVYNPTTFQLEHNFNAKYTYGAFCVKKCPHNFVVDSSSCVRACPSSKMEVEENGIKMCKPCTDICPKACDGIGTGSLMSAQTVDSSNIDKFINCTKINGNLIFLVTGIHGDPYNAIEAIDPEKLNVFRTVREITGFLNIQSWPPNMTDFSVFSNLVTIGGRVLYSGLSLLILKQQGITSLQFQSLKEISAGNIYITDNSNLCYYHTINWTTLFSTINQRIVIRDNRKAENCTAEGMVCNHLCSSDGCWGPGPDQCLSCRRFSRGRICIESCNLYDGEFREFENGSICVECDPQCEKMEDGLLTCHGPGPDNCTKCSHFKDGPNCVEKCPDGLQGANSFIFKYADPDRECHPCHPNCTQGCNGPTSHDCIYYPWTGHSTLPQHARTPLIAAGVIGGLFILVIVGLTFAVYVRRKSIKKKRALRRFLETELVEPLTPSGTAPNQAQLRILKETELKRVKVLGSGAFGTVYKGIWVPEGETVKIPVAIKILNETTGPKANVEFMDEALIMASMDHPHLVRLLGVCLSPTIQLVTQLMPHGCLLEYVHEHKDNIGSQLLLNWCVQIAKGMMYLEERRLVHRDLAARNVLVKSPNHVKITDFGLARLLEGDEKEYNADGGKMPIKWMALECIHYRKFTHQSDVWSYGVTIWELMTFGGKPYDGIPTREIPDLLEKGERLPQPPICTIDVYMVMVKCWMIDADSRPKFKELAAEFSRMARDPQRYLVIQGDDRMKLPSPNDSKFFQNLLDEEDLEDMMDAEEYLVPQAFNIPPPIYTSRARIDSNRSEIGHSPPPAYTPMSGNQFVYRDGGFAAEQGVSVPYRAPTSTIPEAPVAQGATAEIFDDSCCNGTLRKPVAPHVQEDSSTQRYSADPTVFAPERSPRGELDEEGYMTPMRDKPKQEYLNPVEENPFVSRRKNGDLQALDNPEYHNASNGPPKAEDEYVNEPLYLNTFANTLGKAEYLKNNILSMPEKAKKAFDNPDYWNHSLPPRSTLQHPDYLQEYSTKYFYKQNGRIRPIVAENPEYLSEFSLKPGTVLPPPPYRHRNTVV
Sequence of RAC-beta serine/threonine-protein kinase (Homo sapiens) (P31751 whole entry): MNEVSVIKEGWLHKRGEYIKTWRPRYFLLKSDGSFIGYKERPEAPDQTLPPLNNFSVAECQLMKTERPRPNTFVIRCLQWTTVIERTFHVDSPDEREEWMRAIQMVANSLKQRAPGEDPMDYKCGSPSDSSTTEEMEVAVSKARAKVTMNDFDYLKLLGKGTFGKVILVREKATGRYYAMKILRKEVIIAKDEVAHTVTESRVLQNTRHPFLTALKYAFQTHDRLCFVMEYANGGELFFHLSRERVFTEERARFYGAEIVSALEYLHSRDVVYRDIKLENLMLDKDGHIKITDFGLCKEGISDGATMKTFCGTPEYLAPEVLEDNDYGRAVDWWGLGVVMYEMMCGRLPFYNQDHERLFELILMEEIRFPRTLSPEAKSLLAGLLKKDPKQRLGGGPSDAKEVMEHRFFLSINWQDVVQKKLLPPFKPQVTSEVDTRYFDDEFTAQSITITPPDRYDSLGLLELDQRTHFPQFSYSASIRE
Sequence of Dual specificity mitogen-activated protein kinase kinase 1 (Homo sapiens) (Q02750 whole entry): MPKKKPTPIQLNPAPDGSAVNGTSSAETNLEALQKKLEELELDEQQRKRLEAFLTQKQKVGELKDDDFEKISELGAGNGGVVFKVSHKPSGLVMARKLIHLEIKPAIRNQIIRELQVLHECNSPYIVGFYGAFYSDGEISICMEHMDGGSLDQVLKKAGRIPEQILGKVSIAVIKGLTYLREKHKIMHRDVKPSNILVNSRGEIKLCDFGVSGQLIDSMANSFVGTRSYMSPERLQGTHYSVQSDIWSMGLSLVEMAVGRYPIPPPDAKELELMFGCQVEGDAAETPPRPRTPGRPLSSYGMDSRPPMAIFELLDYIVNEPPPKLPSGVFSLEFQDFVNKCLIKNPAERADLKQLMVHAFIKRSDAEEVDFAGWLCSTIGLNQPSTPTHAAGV
Sequence of Tyrosine-protein kinase Lck (Homo sapiens) (P06239 whole entry, looked up): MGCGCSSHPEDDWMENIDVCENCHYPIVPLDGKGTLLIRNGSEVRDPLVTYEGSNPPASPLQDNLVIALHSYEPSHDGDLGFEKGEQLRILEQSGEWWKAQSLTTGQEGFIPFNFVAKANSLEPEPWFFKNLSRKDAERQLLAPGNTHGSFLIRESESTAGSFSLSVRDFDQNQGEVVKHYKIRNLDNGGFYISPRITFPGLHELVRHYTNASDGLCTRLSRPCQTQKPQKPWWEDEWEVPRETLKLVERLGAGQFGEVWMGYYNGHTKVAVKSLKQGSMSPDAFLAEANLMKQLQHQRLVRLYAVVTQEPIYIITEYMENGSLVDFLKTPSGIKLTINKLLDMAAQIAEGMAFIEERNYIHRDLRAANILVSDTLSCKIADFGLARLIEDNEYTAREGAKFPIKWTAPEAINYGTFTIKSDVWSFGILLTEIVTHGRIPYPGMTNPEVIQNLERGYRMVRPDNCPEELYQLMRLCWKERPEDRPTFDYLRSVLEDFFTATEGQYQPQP
Sequence of Misshapen-like kinase 1 (Homo sapiens) (Q8N4C8 whole entry, looked up): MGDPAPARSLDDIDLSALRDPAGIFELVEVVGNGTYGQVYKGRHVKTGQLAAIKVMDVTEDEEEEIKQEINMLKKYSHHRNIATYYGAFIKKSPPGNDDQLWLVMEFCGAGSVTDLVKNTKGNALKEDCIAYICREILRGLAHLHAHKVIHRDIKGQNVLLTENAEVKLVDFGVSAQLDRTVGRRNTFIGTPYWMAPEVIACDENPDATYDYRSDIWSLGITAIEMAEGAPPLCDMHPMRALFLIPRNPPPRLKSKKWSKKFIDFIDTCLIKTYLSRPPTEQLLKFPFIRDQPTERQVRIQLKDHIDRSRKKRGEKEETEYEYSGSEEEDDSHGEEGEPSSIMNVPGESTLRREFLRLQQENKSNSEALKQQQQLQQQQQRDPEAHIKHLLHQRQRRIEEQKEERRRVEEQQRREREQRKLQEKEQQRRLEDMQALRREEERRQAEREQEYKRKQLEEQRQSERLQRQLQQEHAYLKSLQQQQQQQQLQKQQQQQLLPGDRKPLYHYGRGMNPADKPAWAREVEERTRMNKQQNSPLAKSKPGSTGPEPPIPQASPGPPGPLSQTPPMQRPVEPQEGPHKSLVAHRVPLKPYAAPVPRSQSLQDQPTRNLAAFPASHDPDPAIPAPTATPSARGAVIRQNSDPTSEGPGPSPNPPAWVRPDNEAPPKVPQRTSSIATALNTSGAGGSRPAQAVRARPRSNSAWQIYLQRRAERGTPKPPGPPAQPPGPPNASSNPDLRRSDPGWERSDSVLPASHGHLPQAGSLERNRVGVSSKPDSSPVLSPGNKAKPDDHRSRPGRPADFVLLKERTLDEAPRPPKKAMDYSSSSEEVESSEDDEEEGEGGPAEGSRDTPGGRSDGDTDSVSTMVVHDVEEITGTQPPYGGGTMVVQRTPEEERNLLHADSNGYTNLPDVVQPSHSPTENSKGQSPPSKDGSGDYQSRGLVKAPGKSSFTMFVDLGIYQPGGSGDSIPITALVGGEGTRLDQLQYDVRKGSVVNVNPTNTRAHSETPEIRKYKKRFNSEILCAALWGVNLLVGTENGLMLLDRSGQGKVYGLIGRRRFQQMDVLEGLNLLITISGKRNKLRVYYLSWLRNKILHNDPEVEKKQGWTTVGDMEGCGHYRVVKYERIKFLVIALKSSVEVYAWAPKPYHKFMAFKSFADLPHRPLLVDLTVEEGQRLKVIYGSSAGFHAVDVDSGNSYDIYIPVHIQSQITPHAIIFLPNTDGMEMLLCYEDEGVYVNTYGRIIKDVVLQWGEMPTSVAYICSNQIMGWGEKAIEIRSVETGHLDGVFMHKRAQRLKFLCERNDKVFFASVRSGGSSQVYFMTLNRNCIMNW
Sequence of Mitogen-activated protein kinase 1 (Homo sapiens) (P28482 whole entry): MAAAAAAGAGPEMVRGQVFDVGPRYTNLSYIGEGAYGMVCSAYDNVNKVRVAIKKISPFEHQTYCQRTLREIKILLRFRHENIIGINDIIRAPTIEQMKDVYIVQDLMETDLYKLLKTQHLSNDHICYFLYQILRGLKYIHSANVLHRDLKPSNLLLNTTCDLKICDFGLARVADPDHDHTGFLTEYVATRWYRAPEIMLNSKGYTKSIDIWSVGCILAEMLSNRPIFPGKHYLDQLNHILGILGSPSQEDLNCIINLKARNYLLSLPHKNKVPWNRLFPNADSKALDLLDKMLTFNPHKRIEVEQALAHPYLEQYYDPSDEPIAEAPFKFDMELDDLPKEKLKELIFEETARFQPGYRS
Sequence of RAC-alpha serine/threonine-protein kinase (Homo sapiens) (P31749 whole entry): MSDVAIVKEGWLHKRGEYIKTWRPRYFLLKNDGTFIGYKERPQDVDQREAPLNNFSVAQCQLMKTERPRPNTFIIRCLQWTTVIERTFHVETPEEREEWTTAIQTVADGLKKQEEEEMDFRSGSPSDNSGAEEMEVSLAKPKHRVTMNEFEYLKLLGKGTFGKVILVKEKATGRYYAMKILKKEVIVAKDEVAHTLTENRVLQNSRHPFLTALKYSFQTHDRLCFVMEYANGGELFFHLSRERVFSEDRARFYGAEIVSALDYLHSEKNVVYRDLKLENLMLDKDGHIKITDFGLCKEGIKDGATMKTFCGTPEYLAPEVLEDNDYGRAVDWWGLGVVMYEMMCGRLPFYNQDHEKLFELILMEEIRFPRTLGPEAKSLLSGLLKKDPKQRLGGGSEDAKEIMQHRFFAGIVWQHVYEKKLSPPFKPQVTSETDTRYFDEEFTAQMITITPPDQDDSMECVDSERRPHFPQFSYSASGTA

| Activity [1] [%] | Activity [2] [%] | Activity [3] [%] | Activity [4] [%] | Activity [5] [%] | Activity [6] [%] | Activity [7] [%] | Activity [8] [%] | Activity [9] [%] | Activity [10] [%] | Activity [11] [%] | Activity [12] [%] | Activity [13] [%] | Activity [14] [%] | Activity [15] [%] | Activity [16] [%] | Activity [17] [%] | Structure (SMILES) |
| --- | --- | --- | --- | --- | --- | --- | --- | --- | --- | --- | --- | --- | --- | --- | --- | --- | --- |
| 82 | 21 | 100 | 100 | 93 | 33 | 58 | 47 | 81 | 60 | 97 | 95 | 97 | 84 | 37 | 74 | 71 | CN(C)C/C=C/C(=O)Nc1ccc2c(C#N)cnc(Nc3cccc(Br)c3)c2c1 |
| 86 | 57 | 100 | 100 | 100 | 42 | 54 | 79 | 95 | 32 | 100 | 88 | 100 | 100 | 87 | 81 | 82 | CN1CCN(CCC(=O)Nc2ccc3c(C#N)cnc(Nc4cccc(Br)c4)c3c2)CC1 |
| 94 | 69 | 100 | 100 | 100 | 41 | 59 | 100 | 100 | 32 | 100 | 93 | 100 | 100 | 85 | 96 | 84 | CN(C)CCCC(=O)Nc1ccc2c(C#N)cnc(Nc3cccc(Br)c3)c2c1 |
